One experiment deals with Human immunodeficiency virus type 1 integrase (Human immunodeficiency virus 1, UniProt Q7ZJM1). Put plainly: Inhibition of human immunodeficiency virus-1 (HIV-1) integrase. Put shortly:
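Disintegration assay with His-tagged HIV-1 integrase catalytic core, expressed in E. coli BL21(DE3) and Ni-NTA purified. Substrate was 0.5 pmol of 5′-32P-labelled, self-annealed DHIV oligonucleotide, reacted with 2 pmol core in Tris buffer pH 7.2 for 1 h at 37 °C. Products were resolved on 15% denaturing polyacrylamide gel and quantified by phosphorimaging. IC50 is the drug concentration halving enzyme activity.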
Chain of Human immunodeficiency virus type 1 integrase (Q7ZJM1 whole entry): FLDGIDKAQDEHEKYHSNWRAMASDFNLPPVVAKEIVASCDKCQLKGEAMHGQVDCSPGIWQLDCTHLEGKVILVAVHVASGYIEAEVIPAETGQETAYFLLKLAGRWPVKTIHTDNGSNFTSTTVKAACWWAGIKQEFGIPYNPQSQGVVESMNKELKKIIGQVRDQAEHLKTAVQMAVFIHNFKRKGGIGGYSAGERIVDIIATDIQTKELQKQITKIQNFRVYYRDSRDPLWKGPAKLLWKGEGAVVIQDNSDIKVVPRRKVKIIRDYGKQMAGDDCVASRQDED
As usually defined, the IC50 is the concentration that gives 50% inhibition. Lower therefore signals greater potency. For `O=C(O)c1ccc2ccc(/C=C/c3ccc(O)cc3O)nc2c1O`, the midpoint of inhibition, the IC50, lay at 2.5 µM.

A further experiment deals with Gag-Pol polyprotein (Rous sarcoma virus (strain Prague C) (RSV-PrC), UniProt P03354). Briefly: Inhibition of rous sarcoma virus (RSV) Integrase. Put shortly: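 His-tagged RSV integrase catalytic core expressed in E. coli BL21(DE3) (IPTG 1 mM, 3 h, 37 °C) and purified on Ni-NTA. Disintegration assay used 0.5 pmol 5′-32P-labeled annealed DRSV oligonucleotide with 2 pmol core in Tris buffer pH 7.2 for 1 h at 37 °C. Products were resolved on a 15% denaturing polyacrylamide gel and quantified by phosphorimager. IC50 is the concentration halving activity.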
Chain of Gag-Pol polyprotein (P03354 1281-1567 limits assumed): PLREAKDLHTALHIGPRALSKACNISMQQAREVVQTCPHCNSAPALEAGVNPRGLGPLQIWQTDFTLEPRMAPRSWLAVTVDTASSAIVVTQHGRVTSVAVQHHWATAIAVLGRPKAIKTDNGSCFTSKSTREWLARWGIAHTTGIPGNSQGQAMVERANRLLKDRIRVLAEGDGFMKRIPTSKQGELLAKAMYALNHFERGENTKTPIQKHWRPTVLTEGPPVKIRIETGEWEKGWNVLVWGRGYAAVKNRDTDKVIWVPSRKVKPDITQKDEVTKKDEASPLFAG
For the compound `O=C(O)c1ccc2ccc(/C=C/c3ccccc3)nc2c1O`, the IC50 is 10.3 µM.
On the same count and under the same terms, in the case of `CC(=O)Oc1ccc(/C=C/c2ccc3cccc(OC(C)=O)c3n2)cc1OC(C)=O` it was over 100 µM.
The same measure, in the same setting: in the case of `O=C(O)c1ccc2ccc(/C=C/c3cc(O)c(O)c(O)c3)nc2c1O` it was 2.1 µM; in that of `O=C(O)c1cc(/C=C/c2ccc3ccc(C(=O)O)c(O)c3n2)ccc1O`, 7.4 µM.
The same measure, in the same setting: in the case of `Cc1ccc2cccc(OC(=O)/C=C/c3ccc(O)c(O)c3)c2n1` it was over 100 µM; in that of `O=C(O)c1ccc2ccc(/C=C/c3ccc(O)cc3)nc2c1O`, 20.9 µM.
Turning to `Nc1cccc2ccc(/C=C/c3ccc(O)c(O)c3)nc12`, the IC50 was over 100 µM.
Compound `N#Cc1ccc2ccc(/C=C/c3ccc(O)c(O)c3)nc2c1O` showed an IC50 of 38 µM.
The same measure, in the same setting: in the case of `O=C(O)c1ccc2ccc(/C=C/c3ccc(O)c(O)c3)nc2c1O` it was 2.3 µM; in that of `Oc1cccc2ccc(/C=C/c3ccccc3)nc12`, over 100 µM.
Same read-out and setting: in the case of `O=C(O)c1ccc2ccc(/C=C/c3ccc(O)cc3O)nc2c1O` it was 38.3 µM; in that of `CC(=O)Oc1cccc2ccc(/C=C/c3ccccc3)nc12`, over 100 µM.
Take `O=[N+]([O-])c1cccc2ccc(/C=C/c3ccc(O)c(O)c3)nc12`: the IC50 was over 100 µM.
In turn, `Oc1ccc(/C=C/c2ccc3cccc(O)c3n2)cc1O` registered an IC50 of 65.1 µM.

The record behind these values is ChEMBL document CHEMBL1133692, “Modeling of the inhibition of retroviral integrases by styrylquinoline derivatives” (J Med Chem, 2000).
